Data on 38 variants can be found in the RNAGym collection of RNA variant scans (doi:10.1126/science.aae0568).

Fewer inactive variants are shown than the library holds. Some results are limits rather than exact numbers.

B1: tRNA (parent)
chain: GUUCCGUUGGCGUAAUGGUAACGCGUCUCCCUCCUAAGGAGAAGACUGCGGGUUCGAGUCCCGUACGGAACG

This data set covers variants of B1. Briefly: yeast fitness relative to wild type (ratio to wild type); higher = fitter; tRNA-Arg(CCU), competitive growth, 37 C, YPD. In a few lines:
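Amplicons of the tRNA-Arg(CCU) gene were sequenced, 100-nucleotide paired-end, from the start population and from each end population of a pooled yeast competition. The competition, in six parallel replicates, lasted 24 hours in YPD at 37°C. Fitness relative to wild type was calculated from changes in genotype frequencies. Genotypes had to have ≥ 100 starting reads, and estimates < 0.5 were set to 0.5.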
Regarding GAUCCGUUGGCGUAAUGGUACCGCGUCUUCCUCCUAAGGAGAAGACUGCGGGUUCGAGUCCCGUACGGAACG [U2A A21C C29U], the yeast fitness is no more than 0.5.

For the variant GAUCCGUUGGCGUAAUGGUAACGCGUCUCCCUCCUACGGACAAGACUGCGGGUUCGAGUCCCGUAAGGAACG [U2A A37C G41C C66A], the yeast fitness is no more than 0.5.

Regarding GAUCCGUUGGCGUCAUGGUAACGCGUCUCCCUCAUAAGGAGAAGACUGUGGGUUUGAGUCCCGUACGGCACG [U2A A14C C34A C49U C55U A69C], the yeast fitness was no more than 0.5.

As to GAUUCGUUGGCGUAAUGGUAACGCGUCUCCCUCCUAAGGAGAAGACUGCGGGUUCGUGUCCCGUACGGAACG [U2A C4U A57U], the yeast fitness was no more than 0.5.

On to GAUAGGUUGGCGUAAUGGUAACGCGUCUCCCUCCUGAGGAGAAGACUGCGGGUUCGAGUCCCGUACAGAACG [U2A C4A C5G A36G G67A], for which the yeast fitness is no more than 0.5.

As for GAUACGUUGGCAUAAUGGUAACGCGUCUCCCUUCUAAGAAGAAGACUGCGGGUUCGAGUCCCGAACGGACCG [U2A C4A G12A C33U G39A U64A A70C], the yeast fitness was no more than 0.5.

For GAUCCGUUGGCGUAAUGGUCACGCGUCUCCCUGCUAAGGAGAAGAUUGCGGGUUCGAGUCCCGUACGGAGCG [U2A A20C C33G C46U A70G], the yeast fitness was no more than 0.5.

In the case of GAUCCGUUGGCGUAAUGGUAACGCGUCUCCCUCCUGAGGAGAAGACUGAGGGUUCGAGUCUCGUACGGAACG [U2A A36G C49A C61U], the yeast fitness is no more than 0.5.

In the case of GAUCCGUUGGCGUAAUGGUAACGCGUCUCCCUCCUAAGGUGAAGACUGCGGGUUCGAGUCCCGUACGGAACG [U2A A40U], the yeast fitness amounted to 0.796.

As for GAUCCGUUGGCGUUAUGGUAGCGCGUCUCCCUCCUAAGGAGAAGAGUGCGGGUUCGUGUCCCGUACGGCACG [U2A A14U A21G C46G A57U A69C], the yeast fitness is no more than 0.5.

In the case of GAUAGGUUGGCGUAAUGGUAACGCGUCUCCCUCCUAAGGAGAAGACUGCGGGUUCGAGUCCCGUGCGGAACG [U2A C4A C5G A65G], the yeast fitness was no more than 0.5.

On to GAUCCGUUGGCGUAAUGGUACAGCGUCUUCCUCCUAAGGAGAAGACUGGGGGUUCGAGUCCCGUACGGAACG [U2A A21C C22A C29U C49G], for which the yeast fitness was no more than 0.5.

On to GAUCCGUUGGCGUAAUGGUUACGCGUCUCCCUCUUAAGGAGAAGACUGCGAGUUCGAGUCCCGUACGGAACG [U2A A20U C34U G51A], for which the yeast fitness was no more than 0.5.

Take GAUCCGUUGGCGUAAUGGUCACGCGUCUCCCUGCUAAGGAGAAGAUUGCGGGUUCGAGUCCCGUACGGAACG [U2A A20C C33G C46U]: the yeast fitness is no more than 0.5.

GAUAGGUUGGCGUAAUGGUAACGCGUCUCCCUCCUGAGGAGAAGACUGCGGGUUCGAGUCCCGUACGGAACG [U2A C4A C5G A36G]: the yeast fitness worked out at 0.524.

As for GAUCCGUUGGCGUACUGGUAACGCGUCUCCCUCCUAAGGAGAAGACUGCGGGUUCGUGUCUCGUACGGAACG [U2A A15C A57U C61U], the yeast fitness is 0.504.

In the case of GAUCCGUUGGCGUAAUGGUUACGCGUCUCCCUCCUAAGGAGAAGCCUGCGGGUUCGAGUCCCGUACGGAACG [U2A A20U A45C], the yeast fitness turned out to be 0.728.

Take GAUUCGUUGCCGUAAUGGUAACGCGUCUCCCUCCUAAGGAGAAGACUGCGGGUUCGAGUCCCGUACGGAACG [U2A C4U G10C]: the yeast fitness stood at 0.522.

Regarding GAUGCGUUGGCGUAAUGGUAACGCGUCUCCCUCCUAAGGAAAAGACUGCGGGUUAGAGUCCCGUACGGAACG [U2A C4G G41A C55A], the yeast fitness is no more than 0.5.

Consider GAUCCGUUGGCGUAAUGGUAACGCGUCUCCCUCCUAAGGAGAAGACUGCGGGUUCGGGUCCCGUACGGAACG [U2A A57G], for which the yeast fitness was found to be 0.897.

Regarding GAUCCGUUGGCGUAAUGGUAACGCGUCUCCCUCCUAAGGUGAAGACUGCGGGUUCGAGUCCCGUACGGAUCG [U2A A40U A70U], the yeast fitness stood at 0.696.

Regarding GAUCCGUUGGCGUACUGGUAACGCGUCUCCCUCCUAAGGAGAAGACUGCGGGUUCGACUCCCGCACGGAACG [U2A A15C G58C U64C], the yeast fitness came out at 0.53.

GAUCCGUUGGCGUAGUGGUAACGCGUCUCCCUCCUAAGGAGAAGUCUACGGGUUCGAGUCCCGUAGGGAACG [U2A A15G A45U G48A C66G]: the yeast fitness is no more than 0.5.

For GAUCCGUUGGCGUAAUGGUGACGCGUCUCCCUCCUAAGGAGAAGACUGCGGGUUCGAGUCCCGUACAGAACG [U2A A20G G67A], the yeast fitness was 0.584.

Consider GAUCCGUUGGCGUAAUGGUACCGCGUCUUCCUCCUAAGGAGAAGACUGCGGGUUCCAGUCCCGUACGGAACG [U2A A21C C29U G56C], for which the yeast fitness was no more than 0.5.

Turning to GAUCCGUUGGCGUAAUGGUAACGCGUCUCCCUCCUAAGGAGACGACUGCGGGUUCGAGUCCCGUACGGAACG [U2A A43C], the yeast fitness worked out at 0.893.

Consider GAUCCGUUGGCGUCAUGGUAACGCGUCUCCCUCCUACGGAGAAGACUGCGGGUUCGAGUCCCGUACGGAACG [U2A A14C A37C], for which the yeast fitness is no more than 0.5.

On to GAUCCGUUGGCGUAAUGGUAGCGCGUCUCCCUUCUAAGGAGAAGACUGCGCGUUCGAGUCCCGUACGGAACG [U2A A21G C33U G51C], for which the yeast fitness is no more than 0.5.

Turning to GAUCCGUUGGCGUAAUGGUAACGCGUCUCCCUCCUAAGGAGAAGCCUGCGGGUUCGAAUCUCGUACGGAACG [U2A A45C G58A C61U], the yeast fitness is no more than 0.5.

Regarding GAUCCGUUGGCGUAAUGGUAACGCGUCUCCCUCCUAAGGAGAAGACUGCGGGUUCGUGUCCCGUUCGGAACG [U2A A57U A65U], the yeast fitness was no more than 0.5.

As to GAUCCGUUGGCGUAAUGGUACCGCGUCUUCCUCCUAAGGAGAAGACUGCGGGUUCGCGUCCCGUACGGAACG [U2A A21C C29U A57C], the yeast fitness came out at 0.583.

For the variant GAUCCGUUGGCGUAAUGGUAGCGCGUCUCCCUCCUAAGGAGAAGACUGCGGGUUCGAGUCCCGUACGGAACG [U2A A21G], the yeast fitness worked out at 1.04.

For the variant GAUACGUUGGCGUAAUGGUAACGCGUCUCCCUCCUAAGGAGAAGACUGCGGGUUCGAGUCCCGUACGGAACG [U2A C4A], the yeast fitness was determined as 0.914.

With GAUCCGUUGGCGUAAUGGUAACGCGUCUCCCUCCUGAGGAGAAGCCUGCGGGUUCGAGUCCCGUACGCAACG [U2A A36G A45C G68C], the yeast fitness was no more than 0.5.

On to GAUCCGUUGGCGUAAUGGUACCGCGUCUCCCUCCUAAGAAGAAGACUGCGGCUUCGAGUCCUGUACGGAACG [U2A A21C G39A G52C C62U], for which the yeast fitness is no more than 0.5.

As to GAUCCGUUGGCGUAAUGGUAACGCGUCUCCCUCCUAUGGAGAAGACUGCGGGUUCGAGUCCCGUACGGACCG [U2A A37U A70C], the yeast fitness worked out at 0.688.

In the case of GAUUCGUGGGCGUAAUGGUAAGGCGUCUCCCUCCUAAGGAGAAGACAGCGGGUUCGAGUCCCGUACGGACCG [U2A C4U U8G C22G U47A A70C], the yeast fitness is no more than 0.5.

With GAUCCGUUGGCGUAUUGGUAAAGCGUCUCCCUCCUAAGGAGAAGGAUGCGGGCUCGAGUCCCGUACGGAACG [U2A A15U C22A A45G C46A U53C], the yeast fitness was 0.589.
